Reference: ChEMBL document CHEMBL1121923, “N2- and C-7 substituted actinomycin D analogues: synthesis, DNA-binding affinity, and biochemical and biological properties. Structure-activity relationship” (J Med Chem, 1981)
pEC50: −log10 of the molar value. Values after ≈ are worked out from the molar mass of the structure shown.

What was measured:
P388 [1] = experiment: Concentration required for 50% inhibition of incorporation of labeled uridine by P388 cells for the synthesis of RNA (in vitro); assay type: functional; conditions: Mus musculus, read-out: ED50 (the source's name)
P388 [2] = experiment: Concentration required for 50% inhibition of incorporation of labeled thymidine by p388 cells for synthesis of DNA (in vitro); assay type: functional; conditions: Mus musculus, read-out: ED50 (the source's name)
P388 [3] = experiment: Percent of increased life span of P388 cells implanted CDF1 male mice; assay type: functional, Mus musculus
How it was run: (§1)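 CDF1 male mice, groups of seven, given 10^6 P388 cells ip on day 0; drug ip in 5% DMSO–saline on days 1, 5 and 9; controls received vehicle; range of doses tested, optimal nontoxic dose listed; median survival time; %ILS = (treated − control)/control × 100; average of two or more experiments.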

P388 [4] = experiment: Median survival time of the P388 cells implanted CDF1 male mice in vivo; assay type: functional, Mus musculus; how it was run: as §1
P388 [5] = experiment: Optimal dose for antitumor activity was measured in P388 cells of CDF1 male mice in vivo; assay type: functional, Mus musculus; how it was run: as §1
CCRF-CEM = experiment: In vitro antitumor activity against human lymphoblastic leukemia cells.; assay type: functional; conditions: read-out: ID50 (the source's name)
How it was run: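 Human lymphoblastic leukemia CCRF-CEM cells grown in suspension culture; growth inhibition in vitro; ID50 (ng/mL) reported as the 50% inhibitory dose.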

Bos taurus = species: Bos taurus; experiment: Thermal denaturation (deltaTm) of compound against calf thymus DNA was measured; assay type: ADME; conditions: cattle, in vitro
How it was run: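 Calf thymus DNA (MW 100 000–500 000) in 0.01 M phosphate, 5 × 10^-3 M EDTA, pH 7.0; drug 7 × 10^-4 M, DNA nucleotide 7 × 10^-3 M; 259 nm absorbance read at 0.25–1.0 °C steps; Tm taken at 50% hyperchromicity; ΔTm = complex Tm minus DNA Tm.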

Row | SMILES | pEC50 (P388 [1]) | pEC50 (P388 [2]) | ILS (P388 [3]) [%] | MST (P388 [4]) [days] | Optimal dose (P388 [5]) [mg/kg] | IC50 (CCRF-CEM) [µg/mL] | Delta Tm (Bos taurus)
1 | Cc1c2oc3c(C)c(O)c(N)c(C(=O)N[C@@H]4C(=O)N[C@H](C(C)C)C(=O)N5CCC[C@H]5C(=O)N(C)CC(=O)N(C)[C@@H](C(C)C)C(=O)O[C@@H]4C)c3nc-2c(C(=O)N[C@@H]2C(=O)N[C@H](C(C)C)C(=O)N3CCC[C@H]3C(=O)N(C)CC(=O)N(C)[C@@H](C(C)C)C(=O)O[C@@H]2C)c/c1=N/Cc1ccccc1 | 5.85 | 5.57 | – | – | – | – | –
2 | Cc1c2oc3c(C)c(O)c(N)c(C(=O)N[C@@H]4C(=O)N[C@H](C(C)C)C(=O)N5CCC[C@H]5C(=O)N(C)CC(=O)N(C)[C@@H](C(C)C)C(=O)O[C@@H]4C)c3nc-2c(C(=O)N[C@@H]2C(=O)N[C@H](C(C)C)C(=O)N3CCC[C@H]3C(=O)N(C)CC(=O)N(C)[C@@H](C(C)C)C(=O)O[C@@H]2C)c/c1=N/Cc1ccco1 | 6.09 | 5.61 | – | – | – | – | –
3 | Cc1c2oc3c(C)c(OCc4ccc(Cl)c(Cl)c4)cc(C(=O)N[C@@H]4C(=O)N[C@H](C(C)C)C(=O)N5CCC[C@H]5C(=O)N(C)CC(=O)N(C)[C@@H](C(C)C)C(=O)O[C@@H]4C)c3nc-2c(C(=O)N[C@@H]2C(=O)N[C@H](C(C)C)C(=O)N3CCC[C@H]3C(=O)N(C)CC(=O)N(C)[C@@H](C(C)C)C(=O)O[C@@H]2C)c(N)c1=O | – | – | 81 | 19 | 0.5 | – | –
4 | CCCOc1cc(C(=O)N[C@@H]2C(=O)N[C@H](C(C)C)C(=O)N3CCC[C@H]3C(=O)N(C)CC(=O)N(C)[C@@H](C(C)C)C(=O)O[C@@H]2C)c2nc3c(C(=O)N[C@@H]4C(=O)N[C@H](C(C)C)C(=O)N5CCC[C@H]5C(=O)N(C)CC(=O)N(C)[C@@H](C(C)C)C(=O)O[C@@H]4C)c(N)c(=O)c(C)c-3oc2c1C | 6.64 | 5.70 | 52 | 16 | 0.75 | 0.31 (≈ 0.236 µM) | –
5 | Cc1c2oc3c(C)ccc(C(=O)N[C@@H]4C(=O)N[C@H](C(C)C)C(=O)N5CCC[C@H]5C(=O)N(C)CC(=O)N(C)[C@@H](C(C)C)C(=O)O[C@@H]4C)c3nc-2c(C(=O)N[C@@H]2C(=O)N[C@H](C(C)C)C(=O)N3CCC[C@H]3C(=O)N(C)CC(=O)N(C)[C@@H](C(C)C)C(=O)O[C@@H]2C)c(NCCCN)c1=O | 6.93 | 6.37 | 172 | 30 | 1.2 | 0.3 (≈ 0.229 µM) | –
6 | Cc1c2oc3c(C)ccc(C(=O)N[C@@H]4C(=O)N[C@H](C(C)C)C(=O)N5CCC[C@H]5C(=O)N(C)CC(=O)N(C)[C@@H](C(C)C)C(=O)O[C@@H]4C)c3nc-2c(C(=O)N[C@@H]2C(=O)N[C@H](C(C)C)C(=O)N3CCC[C@H]3C(=O)N(C)CC(=O)N(C)[C@@H](C(C)C)C(=O)O[C@@H]2C)c(NCCCCCCCCCCN)c1=O | 6.15 | 5.57 | 64 | 18 | 1.8 | 0.28 (≈ 0.198 µM) | –
7 | COc1cc(C(=O)N[C@@H]2C(=O)N[C@H](C(C)C)C(=O)N3CCC[C@H]3C(=O)N(C)CC(=O)N(C)[C@@H](C(C)C)C(=O)O[C@@H]2C)c2nc3c(C(=O)N[C@@H]4C(=O)N[C@H](C(C)C)C(=O)N5CCC[C@H]5C(=O)N(C)CC(=O)N(C)[C@@H](C(C)C)C(=O)O[C@@H]4C)c(N)c(=O)c(C)c-3oc2c1C | 7.16 | 6.20 | 81 | 19 | 0.6 | 0.16 (≈ 0.124 µM) | –
8 | Cc1c2oc3c(C)c(OCc4ccc(Cl)cc4)cc(C(=O)N[C@@H]4C(=O)N[C@H](C(C)C)C(=O)N5CCC[C@H]5C(=O)N(C)CC(=O)N(C)[C@@H](C(C)C)C(=O)O[C@@H]4C)c3nc-2c(C(=O)N[C@@H]2C(=O)N[C@H](C(C)C)C(=O)N3CCC[C@H]3C(=O)N(C)CC(=O)N(C)[C@@H](C(C)C)C(=O)O[C@@H]2C)c(N)c1=O | – | – | 52 | 16 | 0.45 | 0.5 (≈ 0.358 µM) | –
9 | Cc1c2oc3c(C)c(OC(=O)c4ccccc4)cc(C(=O)N[C@@H]4C(=O)N[C@H](C(C)C)C(=O)N5CCC[C@H]5C(=O)N(C)CC(=O)N(C)[C@@H](C(C)C)C(=O)O[C@@H]4C)c3nc-2c(C(=O)N[C@@H]2C(=O)N[C@H](C(C)C)C(=O)N3CCC[C@H]3C(=O)N(C)CC(=O)N(C)[C@@H](C(C)C)C(=O)O[C@@H]2C)c(N)c1=O | – | – | 91 | 20 | 0.75 | 2.5 (≈ 1.82 µM) | –
10 | Cc1c2oc3c(C)c(OC(=O)C45CC6CC(CC(C6)C4)C5)cc(C(=O)N[C@@H]4C(=O)N[C@H](C(C)C)C(=O)N5CCC[C@H]5C(=O)N(C)CC(=O)N(C)[C@@H](C(C)C)C(=O)O[C@@H]4C)c3nc-2c(C(=O)N[C@@H]2C(=O)N[C@H](C(C)C)C(=O)N3CCC[C@H]3C(=O)N(C)CC(=O)N(C)[C@@H](C(C)C)C(=O)O[C@@H]2C)c(N)c1=O | 6.75 | 6.14 | 167 | 28 | 0.5 | 0.2 (≈ 0.14 µM) | –
11 | Cc1c2oc3c(C)c(OCc4ccc([N+](=O)[O-])cc4)cc(C(=O)N[C@@H]4C(=O)N[C@H](C(C)C)C(=O)N5CCC[C@H]5C(=O)N(C)CC(=O)N(C)[C@@H](C(C)C)C(=O)O[C@@H]4C)c3nc-2c(C(=O)N[C@@H]2C(=O)N[C@H](C(C)C)C(=O)N3CCC[C@H]3C(=O)N(C)CC(=O)N(C)[C@@H](C(C)C)C(=O)O[C@@H]2C)c(N)c1=O | – | – | 33 | 14 | 0.6 | 0.5 (≈ 0.355 µM) | –
12 | Cc1c2oc3c(C)c(O)c(N)c(C(=O)N[C@@H]4C(=O)N[C@H](C(C)C)C(=O)N5CCC[C@H]5C(=O)N(C)CC(=O)N(C)[C@@H](C(C)C)C(=O)O[C@@H]4C)c3nc-2c(C(=O)N[C@@H]2C(=O)N[C@H](C(C)C)C(=O)N3CCC[C@H]3C(=O)N(C)CC(=O)N(C)[C@@H](C(C)C)C(=O)O[C@@H]2C)cc1=N | 7.09 | 5.91 | – | – | – | – | –
13 | Cc1c2oc3c(C)c(O)c(N)c(C(=O)N[C@@H]4C(=O)N[C@H](C(C)C)C(=O)N5CCC[C@H]5C(=O)N(C)CC(=O)N(C)[C@@H](C(C)C)C(=O)O[C@@H]4C)c3nc-2c(C(=O)N[C@@H]2C(=O)N[C@H](C(C)C)C(=O)N3CCC[C@H]3C(=O)N(C)CC(=O)N(C)[C@@H](C(C)C)C(=O)O[C@@H]2C)cc1=O | 5.49 | 5.29 | 129 | 24 | 1.2 | 0.95 (≈ 0.747 µM) | –
14 | Cc1c2oc3c(C)c(OC(=O)c4ccc5ccccc5c4)cc(C(=O)N[C@@H]4C(=O)N[C@H](C(C)C)C(=O)N5CCC[C@H]5C(=O)N(C)CC(=O)N(C)[C@@H](C(C)C)C(=O)O[C@@H]4C)c3nc-2c(C(=O)N[C@@H]2C(=O)N[C@H](C(C)C)C(=O)N3CCC[C@H]3C(=O)N(C)CC(=O)N(C)[C@@H](C(C)C)C(=O)O[C@@H]2C)c(N)c1=O | – | – | 71 | 18 | 0.9 | – | –
15 | Cc1c2oc3c(C)c(O)c(N)c(C(=O)N[C@@H]4C(=O)N[C@H](C(C)C)C(=O)N5CCC[C@H]5C(=O)N(C)CC(=O)N(C)[C@@H](C(C)C)C(=O)O[C@@H]4C)c3nc-2c(C(=O)N[C@@H]2C(=O)N[C@H](C(C)C)C(=O)N3CCC[C@H]3C(=O)N(C)CC(=O)N(C)[C@@H](C(C)C)C(=O)O[C@@H]2C)c/c1=N/Cc1ccc[nH]1 | 6.74 | 6.43 | – | – | – | – | –
16 | Cc1c2oc3c(C)c(O)c(N)c(C(=O)N[C@@H]4C(=O)N[C@H](C(C)C)C(=O)N5CCC[C@H]5C(=O)N(C)CC(=O)N(C)[C@@H](C(C)C)C(=O)O[C@@H]4C)c3nc-2c(C(=O)N[C@@H]2C(=O)N[C@H](C(C)C)C(=O)N3CCC[C@H]3C(=O)N(C)CC(=O)N(C)[C@@H](C(C)C)C(=O)O[C@@H]2C)c/c1=N/Cc1cccc(Oc2ccccc2)c1 | 6.15 | 5.82 | – | – | – | – | –
17 | CCCCNc1c(C(=O)N[C@@H]2C(=O)N[C@H](C(C)C)C(=O)N3CCC[C@H]3C(=O)N(C)CC(=O)N(C)[C@@H](C(C)C)C(=O)O[C@@H]2C)c2nc3c(C(=O)N[C@@H]4C(=O)N[C@H](C(C)C)C(=O)N5CCC[C@H]5C(=O)N(C)CC(=O)N(C)[C@@H](C(C)C)C(=O)O[C@@H]4C)ccc(C)c3oc-2c(C)c1=O | – | – | 36 | 15 | 0.9 | 0.95 (≈ 0.724 µM) | –
18 | Cc1c2oc3c(C)ccc(C(=O)N[C@@H]4C(=O)N[C@H](C(C)C)C(=O)N5CCC[C@H]5C(=O)N(C)CC(=O)N(C)[C@@H](C(C)C)C(=O)O[C@@H]4C)c3nc-2c(C(=O)N[C@@H]2C(=O)N[C@H](C(C)C)C(=O)N3CCC[C@H]3C(=O)N(C)CC(=O)N(C)[C@@H](C(C)C)C(=O)O[C@@H]2C)c(NCCCCCCCCN)c1=O | – | – | 27 | 14 | 1.8 | 0.31 (≈ 0.224 µM) | –
19 | CCCCOc1cc(C(=O)N[C@@H]2C(=O)N[C@H](C(C)C)C(=O)N3CCC[C@H]3C(=O)N(C)CC(=O)N(C)[C@@H](C(C)C)C(=O)O[C@@H]2C)c2nc3c(C(=O)N[C@@H]4C(=O)N[C@H](C(C)C)C(=O)N5CCC[C@H]5C(=O)N(C)CC(=O)N(C)[C@@H](C(C)C)C(=O)O[C@@H]4C)c(N)c(=O)c(C)c-3oc2c1C | 6.11 | 4.95 | 33 | 14 | 0.75 | – | –
20 | Cc1c2oc3c(C)c(O)c(N)c(C(=O)N[C@@H]4C(=O)N[C@H](C(C)C)C(=O)N5CCC[C@H]5C(=O)N(C)CC(=O)N(C)[C@@H](C(C)C)C(=O)O[C@@H]4C)c3nc-2c(C(=O)N[C@@H]2C(=O)N[C@H](C(C)C)C(=O)N3CCC[C@H]3C(=O)N(C)CC(=O)N(C)[C@@H](C(C)C)C(=O)O[C@@H]2C)c/c1=N/Cc1ccc(Cl)c(Cl)c1 | – | – | – | – | – | – | 7
